Measured values from ChEMBL document CHEMBL1153499, “Synthesis, biological evaluation, and metabolic stability of acrylamide derivatives as novel CCR3 antagonists” (Bioorg Med Chem, 2009).
Values belong to the molecule of their own block, whether it stands above or below them.

Experiments:
[1] = Permeability by PAMPA; assay type: ADME; conditions: read-out: permeability
Procedure, shortened: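 PAMPA permeability measured at pH 6.5.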

[2] = AUC (0 to infinity) in mouse at 3 mg/kg, po; assay type: ADME, organism-based; design: time infinity, dose 3 mg/kg, route oral; conditions: plasma
[3] = Apparent permeability across human Caco-2 cells; assay type: ADME, cell-based
[4] = Volume of distribution at steady state in mouse at 1 mg/kg, iv; assay type: ADME, organism-based; design: dose 1 mg/kg, route intravenous; conditions: in vivo, read-out: Vdss
[5] = Bioavailability in mouse at 3 mg/kg, po; conditions: in vivo
[6] = AUC (0 to infinity) in mouse at 1 mg/kg, iv; assay type: ADME, organism-based; design: time infinity, dose 1 mg/kg, route intravenous; conditions: plasma
[7] = Tmax in mouse at 3 mg/kg, po; assay type: ADME, organism-based; design: dose 3 mg/kg, route oral; conditions: in vivo

Papp [1]: > 300 nm/s
SMILES: O=C(NC1CC2CCC(C1)N2Cc1ccc2cc(F)ccc2c1)c1ccccc1-c1ccccc1 (stereo not given)

AUC(0-inf) [2]: 0.2 µg·h/mL | Papp [3]: 40 nm/s | Vd [4]: 9.88 L/kg | bioavailability [5]: 35% | AUC(0-inf) [6]: 0.19 µg·h/mL | Tmax [7]: 48 min
SMILES: O=C(C=C1CCN(C(=O)c2ccccc2O)CC1)N[C@@H]1CCN(Cc2ccc3cc(F)ccc3c2)C1

Papp [1]: 273 nm/s
SMILES: Cc1ccc(C(=O)N2CCC(=CC(=O)N[C@@H]3CCN(Cc4ccc5cc(F)ccc5c4)C3)CC2)c(O)c1

Papp [1]: 47 nm/s
SMILES: O=C(NC1CC2CCC(C1)N2Cc1ccc2cc(F)ccc2c1)c1cc[n+]([O-])cc1C(=O)N1CCCCC1 (stereo not given)

Papp [1]: 199 nm/s
SMILES: O=C(C=C1CCN(C(=O)c2ccccc2)CC1)N[C@@H]1CCN(Cc2ccc3cc(F)ccc3c2)C1
